≈ marks a conversion by molar mass, not a printed value. Calls of active or inactive are those of the source. The calls are words filed in the database; no cut-off is given here.
Assays:
Acinetobacter baumannii [1] = test: Antibacterial activity against Acinetobacter baumannii incubated for 20 to 24 hrs by broth microdilution method; type: functional; details: time 20-24 hrs
Procedure, shortened: (§1)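 Broth microdilution: colonies suspended directly to 1.5×10^8 CFU/mL (0.5 McFarland), then diluted in Mueller–Hinton broth to ~10^5 CFU/mL final. PA stock 1 mg/mL in water, pH 7, serially diluted in MHB. Plates incubated 20–24 h at 37 °C. MIC = lowest concentration inhibiting growth, read as OD600 with optional 1% TTC staining. Triplicate.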

Escherichia coli [2] = test: Antibacterial activity against Escherichia coli K12 incubated for 20 to 24 hrs by broth microdilution method; type: functional; details: time 20-24 hrs; procedure, shortened: as §1
Staphylococcus aureus [3] = test: Antibacterial activity against methicillin resistant Staphylococcus aureus JE2 measured over 21 days by broth microdilution method; type: functional, organism-based; details: time 21.0 day
Staphylococcus aureus [4] = test: Disruption of preformed biofilm in methicillin-resistant Staphylococcus aureus JE2 at MIC to 4 times MIC; type: functional, organism-based
Staphylococcus aureus [5] = test: Antibacterial activity against Methicillin-resistant Staphylococcus aureus JE2 infected in Galleria mellonella assessed as survival at 75 mg/kg measured after 4 days relative to control; type: functional; details: JE2, 96 h, time 4 day
Procedure, shortened: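 G. mellonella larvae injected with 10 µL MRSA JE2 at a pre-set infective dose (60-80% lethality within 48 h, not 100% within 24 h) into last left proleg; after 2 h, 10 µL peptide or antibiotic injected into last right proleg; larvae held at 37 °C, mortality recorded daily for 4 days; untreated infected and PBS-only larvae as controls.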

Acinetobacter baumannii [6] = test: Synergistic antibacterial activity against Acinetobacter baumannii assessed as potentiation of rifampicin-induced antibacterial activity by measuring fold increase in rifampicin MIC incubated for 20 to 24 hrs by checkerboard broth microdilution assay relative to rifampicin alone; type: functional; details: time 20-24 hrs
Procedure, shortened: (§2)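 Checkerboard broth microdilution. E. coli K12 or A. baumannii clinical isolate grown to mid-log (OD ~0.8) and diluted to ~10^5 CFU/mL in MHB. Two-fold dilutions of rifampicin or vancomycin run across the plate against two-fold PA dilutions down it. Incubated 20–24 h at 37 °C, OD read at 470 nm. FICi calculated from the combination MICs.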

Escherichia coli [7] = test: Induction of morphological changes in Escherichia coli K12 assessed as membrane deformations with protruding bumps at 8 ug/ml incubated for 2 hrs by scanning electron microscopy; type: functional, organism-based; details: dose 8.0 µg/ml
Escherichia coli [8] = test: Induction of morphological changes in Escherichia coli K12 assessed as membrane deformations with protruding holes at 8 ug/ml incubated for 2 hrs by scanning electron microscopy; type: functional, organism-based; details: dose 8.0 µg/ml
Staphylococcus aureus [9] = test: Induction of morphological changes in Methicillin-resistant Staphylococcus aureus JE2 assessed as cytoplasmic leakage at 8 ug/ml incubated for 2 hrs by scanning electron microscopy; type: functional, organism-based; details: dose 8.0 µg/ml
Cell membrane [10] = test: Induction of inner membrane permeability in methicillin-resistant Staphylococcus aureus JE2 assessed as shift in bacterial zeta potential at 40 ug/ml measured after 1 hr; type: subcellular; details: dose 40.0 µg/ml
Procedure, shortened: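 Mid-log MRSA JE2 from MHB (OD ~0.8) washed and resuspended in PBS at 5×10^7 CFU/mL, exposed to peptide at 10 × MIC for 1 h, then zeta potential measured at 25 °C; untreated cells as negative control, daptomycin and polymyxin B as reference drugs.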

[11] = Self assembly property of the compound assessed as width of micelles at 1 mg/ml incubated overnight by transmission electron microscopy; type: physicochemical
Procedure, shortened: (§3)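 Samples were dissolved at 2 mM in water, pH 7, and left at room temperature overnight. Applied to copper grids for 5 min, blotted, and negatively stained with NanoVan for 30 s. Imaged by TEM at 120 kV.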

Staphylococcus aureus [12] = test: Antibacterial activity against methicillin-resistant Staphylococcus aureus LAC incubated for 20 to 24 hrs by broth microdilution method; type: functional; details: time 20-24 hrs
Procedure, shortened: (§4)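 Broth microdilution in MHB: direct colony suspension at 0.5 McFarland diluted to ~10^5 CFU/mL final; peptide stock 1 mg/mL in water at pH 7, serially diluted. Incubated 20-24 h at 37 °C; MIC taken as the lowest concentration inhibiting growth (OD 600 nm, 1% TTC stain); triplicate; vancomycin and gentamicin as positive controls.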

Escherichia coli [13] = test: Ratio of MIC for Escherichia coli K12 at pH 5.5 to MIC for Escherichia coli K12 at pH 7.0
Staphylococcus aureus [14] = test: Antibacterial activity against methicillin-resistant Staphylococcus aureus 13C incubated for 20 to 24 hrs by broth microdilution method; type: functional; details: time 20-24 hrs; procedure, shortened: as §4
Cell membrane [15] = test: Induction of inner membrane permeability in Escherichia coli K12 at 8 to 16 ug/mL by propidium iodide staining based spectrofluorometry; type: subcellular; details: dose 8-16 µg/ml
Procedure, shortened: (§5)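 E. coli K12 grown in MHB to mid-log, washed twice in PBS, and diluted to 10^6 CFU/mL in 5 mM HEPES + glucose. Cells preincubated with […] at least 15 min at 37 °C. Then treated with agent at 1/8, 1× or 2× MIC, or with PA–vancomycin 1:1. Fluorescence read at ex 535 / em 615 nm. Polymyxin B as positive control; untreated cells as negative control.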

[16] = Toxicity in Galleria mellonella assessed as survival at 75 mg/kg measured after 4 days relative to control; type: organism-based; details: in vivo, time 4 day
Procedure, shortened: (§6)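 Acute toxicity in G. mellonella larvae following OECD guidelines: cohorts of five larvae injected starting at 25 mg/kg, retested […] on new larvae if lethality was under 40%, continuing until a toxic dose was found; incubated at 37 °C with mortality recorded daily over 4 days.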

[17] = Self assembly property of the compound assessed as zeta potential at 250 ug/mL at pH 7 measured after 2 hrs; type: physicochemical; details: pH 7, 2 h, dose 250 µg/ml
Procedure, shortened: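 Peptide self-assembled at 1 mg/mL, pH 7, annealed 2 h at 80 °C, and aged overnight. Diluted to 250 µg/mL in water; zeta potential measured at 25 °C.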

Staphylococcus aureus [18] = test: Induction of morphological changes in methicillin-resistant Staphylococcus aureus JE2 assessed as membrane deformations with protruding holes at 8 ug/ml incubated for 2 hrs by scanning electron microscopy; type: functional, organism-based; details: dose 8.0 µg/ml
Staphylococcus aureus [19] = test: Antibacterial activity against methicillin-resistant Staphylococcus aureus JE2 incubated for 20 to 24 hrs by broth microdilution method; type: functional; details: time 20-24 hrs; procedure, shortened: as §4
Staphylococcus aureus [20] = test: Induction of morphological changes in methicillin-resistant Staphylococcus aureus JE2 assessed as membrane deformations with protruding bumps at 8 ug/ml incubated for 2 hrs by scanning electron microscopy; type: functional, organism-based; details: dose 8.0 µg/ml
Cell membrane [21] = test: Induction of inner membrane permeability in Escherichia coli K12 assessed as shift in bacterial zeta potential at 40 ug/ml measured after 1 hr; type: subcellular; details: dose 40.0 µg/ml
[22] = Cytotoxicity against HEK293 cells assessed as cell viability up to 64 ug/ml incubated for 24 hrs by XTT assay relative to control; type: toxicity, cell-based; details: human, up to 64 µg/mL, read-out: Activity
Procedure, shortened: (§7)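 HEK-293 cells, passages 3–8, seeded at 5×10^4 per well and preincubated 24 h at 37 °C, 5% CO2. Medium replaced with serially diluted PA, final 8–256 µg/mL, for 24 h, in triplicate. XTT reagent (0.5 mg/mL) added for 4 h at 37 °C, then absorbance read at 600 nm.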

Cell membrane [23] = test: Induction of inner membrane permeability in Escherichia coli K12 at 4 ug/mL by propidium iodide staining based spectrofluorometry; type: subcellular; details: dose 4.0 µg/ml; procedure, shortened: as §5
[24] = Toxicity in Galleria mellonella assessed as survival at 125 to 150 mg/kg measured after 4 days relative to control; type: organism-based; details: in vivo, dose 125-150 mg/kg, time 4 day; procedure, shortened: as §6
Staphylococcus aureus [25] = test: Inhibition of biofilm formation in methicillin-resistant Staphylococcus aureus JE2 at MIC; type: functional, organism-based
[26] = Retention time of the compound by RP-HPLC analysis; type: physicochemical
Procedure, shortened: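 Reverse-phase HPLC, linear gradient 0–100% acetonitrile in water with 0.1% TFA over 20 min; retention time recorded.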

Staphylococcus aureus [27] = test: Ratio of MIC for methicillin-resistant Staphylococcus aureus JE2 at pH 5.5 to MIC for methicillin-resistant Staphylococcus aureus JE2 at pH 7.0
HEK293 = test: Cytotoxicity against HEK293 cells assessed as reduction in cell viability at 64 to 256 ug/ml incubated for 24 hrs by XTT assay; type: toxicity, cell-based; details: human, hek293, 24 h, dose 64-256 µg/ml; procedure, shortened: as §7
Acinetobacter baumannii [28] = test: Synergistic antibacterial activity against Acinetobacter baumannii assessed as fractional inhibitory concentration index incubated for 20 to 24 hrs in presence of rifampicin by checkerboard broth microdilution assay; type: functional; details: time 20-24 hrs; procedure, shortened: as §2
Escherichia coli [29] = test: Induction of morphological changes in Escherichia coli K12 assessed as cytoplasmic leakage at 8 ug/ml incubated for 2 hrs by scanning electron microscopy; type: functional, organism-based; details: dose 8.0 µg/ml
Escherichia coli [30] = test: Synergistic antibacterial activity against Escherichia coli K12 assessed as fractional inhibitory concentration index incubated for 20 to 24 hrs in presence of rifampicin by checkerboard broth microdilution assay; type: functional; details: time 20-24 hrs; procedure, shortened: as §2
[31] = Self assembly property of the compound assessed as formation of micelles at 1 mg/ml incubated overnight by transmission electron microscopy; type: physicochemical; procedure, shortened: as §3
HT-29 [32] = test: Cytotoxicity against human HT-29 cells assessed as inhibition of cell growth incubated for 24 hrs at pH 7.4 by MTT assay; type: toxicity, cell-based; details: ht-29, pH 7.4, 24 h, time 24 hrs
Procedure, shortened: (§8)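 HT-29 cells in McCoy's 5a with 10% FBS were seeded at 15,000 cells/well and grown 24 h at 37 °C, 10% CO2. Medium then changed to pH 7.4 or pH 6.5 (20 mM MOPS, acidified with HCl). Peptide added in 2-fold dilutions, 7.8–500 µg/mL, for 24 h. Wells washed and given fresh pH 7.4 medium. MTT (12 mM, 10 µL) added for 4 h, then SDS-HCl for 4 h; A570 read.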

HT-29 [33] = test: Cytotoxicity against human HT-29 cells assessed as inhibition of cell growth incubated for 24 hrs at pH 6.5 by MTT assay; type: toxicity, cell-based; details: ht-29, pH 6.5, 24 h, time 24 hrs; procedure, shortened: as §8

CNC(C)[C@@H]1CC[C@@H](N)[C@@H](O[C@H]2[C@H](O)[C@@H](O[C@H]3OC[C@](C)(O)[C@H](NC)[C@H]3O)[C@H](N)C[C@@H]2N)O1 (some centres not stated)
MIC (Acinetobacter baumannii [1]): 1 µg/mL (≈ 2.09 µM) | MIC (Escherichia coli [2]): 1 µg/mL (≈ 2.09 µM) | Activity (Staphylococcus aureus [3]): Active

CO[C@H]1/C=C/O[C@@]2(C)Oc3c(C)c(O)c4c(O)c(c(/C=N/N5CCN(C)CC5)c(O)c4c3C2=O)NC(=O)/C(C)=C\C=C\[C@H](C)[C@H](O)[C@@H](C)[C@@H](O)[C@@H](C)[C@H](OC(C)=O)[C@@H]1C [RIFAMPIN]
MIC (Acinetobacter baumannii [1]): 8 µg/mL (≈ 9.72 µM) | MIC (Escherichia coli [2]): 8 µg/mL (≈ 9.72 µM)

CCCCCCCCCCCCCCCCN[C@@H](CCCCN)C(=O)N[C@@H](CCCNC(=N)N)C(=O)N[C@@H](CCCCN)C(=O)N[C@@H](CCCNC(=N)N)C(=O)O
Activity (Staphylococcus aureus [4]): inactive | survival at 75 mg/kg (Staphylococcus aureus [5]): 60% | fold change (FC) (Acinetobacter baumannii [6]): 2 | Activity (Escherichia coli [7]): Active | Activity (Escherichia coli [8]): Active | Activity (Staphylococcus aureus [9]): Active | MIC (Acinetobacter baumannii [1]): 8 µg/mL (≈ 9.86 µM) | Activity (Cell membrane [10]): Active | Activity [11]: 7 nm | MIC (Staphylococcus aureus [12]): 8 µg/mL (≈ 9.86 µM) | MIC (Escherichia coli [2]): 4 µg/mL (≈ 4.93 µM) | Ratio (Escherichia coli [13]): > 1 | MIC (Staphylococcus aureus [14]): 8 µg/mL (≈ 9.86 µM) | Activity (Cell membrane [15]): Active | survival at 96 h [16]: 100% | Activity [17]: 15 mV | Activity (Staphylococcus aureus [18]): Active | MIC (Staphylococcus aureus [19]): 4 µg/mL (≈ 4.93 µM) | Activity (Staphylococcus aureus [20]): Active | Activity (Cell membrane [21]): Active | viability at 24 h [22]: 100% | Activity (Cell membrane [23]): inactive | survival at 96 h [24]: 80% | inhibition (Staphylococcus aureus [25]): Active | Retention_time [26]: 13.8 min | Ratio (Staphylococcus aureus [27]): > 1 | Activity (HEK293): Non-Toxic | fractional inhibitory concentration index (FICI) (Acinetobacter baumannii [28]): 0.75 | Activity (Escherichia coli [29]): Active | Activity (Staphylococcus aureus [3]): Active | fractional inhibitory concentration index (FICI) (Escherichia coli [30]): 0.62

CCCCCCCCCCCCCCCCCCN[C@@H](C)C(=O)N[C@@H](C)C(=O)NC(CN)C(=O)NC(CN)C(=O)NC(CN)C(=O)O (some centres not stated)
MIC (Acinetobacter baumannii [1]): 64 µg/mL (≈ 95.4 µM) | Activity [31]: Active | MIC (Escherichia coli [2]): 32 µg/mL (≈ 47.7 µM) | Ratio (Escherichia coli [13]): > 1 | MIC (Staphylococcus aureus [14]): 64 µg/mL (≈ 95.4 µM) | Activity (HT-29 [32]): Non-Toxic | Activity [17]: 10.3 mV | MIC (Staphylococcus aureus [19]): 32 µg/mL (≈ 47.7 µM) | Activity (HT-29 [33]): Non-Toxic | Retention_time [26]: 15.9 min | Ratio (Staphylococcus aureus [27]): > 1

Source: ChEMBL document CHEMBL5365541, “Designing peptide amphiphiles as novel antibacterials and antibiotic adjuvants against gram-negative bacteria” (Bioorg Med Chem, 2023)
